High-throughput results as filed in PubChem.
A selection: hits, their analogues and other compounds. The true share with any hit is near 1.5%.
APJ antag – antagonists of human APJ apelin receptor; P35414; CHO-K1 APJ beta-arrestin complementation, luminescence; inhibition, % at 20 µM; 330,000 tested, 0.32% active; AID 2521;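 active = inhibition above about 40% at 20 µM, limit read from the data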;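 also: cells challenged with 10 nM apelin-13 agonist together with compound; plate controls were apelin-13 plus DMSO wells for no effect and DMSO wells lacking apelin-13 for full effect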
Target sequence (P35414 whole entry, looked up): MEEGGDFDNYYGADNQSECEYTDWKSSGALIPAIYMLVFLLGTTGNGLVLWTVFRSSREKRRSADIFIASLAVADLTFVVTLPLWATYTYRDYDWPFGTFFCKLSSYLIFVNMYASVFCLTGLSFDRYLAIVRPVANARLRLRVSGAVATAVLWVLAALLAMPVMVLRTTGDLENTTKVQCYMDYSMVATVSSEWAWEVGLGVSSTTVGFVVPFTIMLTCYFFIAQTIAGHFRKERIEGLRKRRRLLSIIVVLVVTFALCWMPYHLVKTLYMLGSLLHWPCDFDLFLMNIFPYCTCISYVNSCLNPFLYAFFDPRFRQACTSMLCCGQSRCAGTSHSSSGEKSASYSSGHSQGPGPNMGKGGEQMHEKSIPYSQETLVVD
APJ agonist – activates the human apelin receptor APJ; P35414; CHO-K1 APJ PathHunter beta-arrestin, luminescence; 0% DMSO wells, 100% apelin; activation, % at 20 µM; 330,000 tested, 0.11% active;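 active = activation more than six SD over the plate average, tested at 20 µM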;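 also: 0% = DMSO alone and 100% = apelin-13 at 10 nM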
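Incubation: overnight seeding, 90 min compound at 25 °C, 1 h detection; test system: PathHunter CHO-K1 APJ (AGTRL-1) beta-arrestin reporter cells; amount: 1000 cells/well; doses: one dose, 20 µM compound, 1% DMSO; measured by: beta-gal luminescence; measure: agonist-driven arrestin binding to APJ; benchmarks: negative DMSO alone, positive Apelin-13 at 10 nM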
EBI2 antag – antagonists of human EBI2 receptor. inhibition, % at 5 µM. EBI2 beta-arrestin recruitment, luminescence, 7a,25-OHC stimulated. P32249. 360,000 tested, 0.81% active. AID 651636; in the data active = inhibition above about 38%;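 also: enzyme fragment complementation signal reports receptor beta-arrestin coupling in cells; 0% = agonist plus DMSO wells and 100% = wells without agonist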
CXCR6 block – CXCR6 (human) receptor inhibition. CHO-K1 PathHunter CXCR6 beta-arrestin, luminescence. inhibition, % at 20 µM. 360,000 tested, 0.36% active. AID 602244; in the data active = inhibition above about 34%, passing the limit was not always enough;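 also: antagonist mode with CXCL16 agonist at 10 nM final; 0% = 10 nM CXCL16 with DMSO and 100% = unstimulated wells without agonist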
CCR6 antagonist – antagonists of human CCR6 receptor. CHO-K1 CCR6 PathHunter beta-arrestin, luminescence, CCL20-stimulated. P51684. inhibition, % at 20 µM. 340,000 tested, 0.49% active. AID 493098;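 active = compounds whose inhibition of the agonist-driven luminescence signal at 20 µM reaches about 50%, limit read from the data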;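 also: cells stimulated with CCL20 at 14 nM final; plate controls were DMSO with CCL20 for no effect and DMSO without agonist for full effect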
APJ ag conf – APJ receptor agonism confirmation; shares compounds with APJ agonist; CHO-K1 APJ PathHunter beta-arrestin, luminescence; activation, % at 20 µM; 310 tested, 10% active;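 active = activation above 40%, taking the highest of four retests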;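 also: plate controls were DMSO wells for no effect and apelin-13 at 10 nM for full effect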
APJ antag conf – APJ receptor antagonism confirmation. shares compounds with APJ antag. APJ beta-arrestin recruitment, luminescence, antagonist mode. inhibition, % at 20 µM. 950 tested, 66% active; in the data active = inhibition above about 50%
EBI2 antag conf – EBI2 (human) antagonism, single concentration confirmation; shares compounds with EBI2 antag; EBI2 beta-arrestin luminescence, 7a,25-OHC antagonism; inhibition, % at 5 µM; 2,400 tested, 29% active; AID 651997;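 active = inhibition of at least 50%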
EBI2 ag – EBI2 agonism counter-screen; AID 652000; EBI2-expressing cells, agonist mode, luminescence, 60 min; 0% vehicle, 100% 7α,25-dihydroxycholesterol control; 2,400 tested, under 10 active; shares compounds with EBI2 antag; activation, % at 5 µM;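 active = activation of at least 50%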
bGal cs – counter-screen for EBI2 antagonists: E. coli beta-galactosidase inhibition; shares compounds with EBI2 antag; purified beta-galactosidase, luminescent Galacton Star, 15 min; 2,400 tested, 1% active; inhibition, % at 5 µM;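 active = replicate-average signal at least 3 plate SD below neutral wells, shown as high inhibition, flagging enzyme-inhibiting false positives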;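 also: 0% = DMSO wells with enzyme and 100% = wells lacking enzyme; higher means stronger loss of beta-gal luminescence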
Starred values were filed as active, the others as inactive; nt = no result shown.

SMILES	APJ antag	APJ agonist	EBI2 antag	CXCR6 block	CCR6 antagonist	APJ antag conf	others
Cn1c(=O)c2c(ncn2CC(=O)OCC(=O)NNC(=O)c2ccc(Cl)cc2)n(C)c1=O	25	-1	2	1	2	nt
Cc1cc(C)c(C)c(/C=C(/C#N)C(N)=S)c1C	42*	-8	6	13	29	36
O=C(c1ccco1)C(O)c1ccco1 (stereo unspecified)	52*	-13	-11	34	58*	98*
Cc1nn(Cc2ccc(Cl)cc2)c(C)c1NC(=O)C1CC=CCC1C(=O)O (stereo unspecified)	50*	-2	-9	-1	20	33
O=C1Nc2ccccc2C1=Nc1ccc(Br)cc1	63*	-14	16	42*	69*	147*
COc1ccc(OC)c(Cc2nnc(CCC(=O)N3CCN(C4CCCC4)CC3)o2)c1	12	-4	-8	0	1	nt
COc1ccc(-c2cc3c(nn2)-c2ccccc2C3=O)cc1	40*	-10	51*	19	17	143*
CC(O)(c1cccnc1)c1nc(-c2ccc(S(C)(=O)=O)cc2)cs1 (stereo unspecified)	nt	nt	1	-3	nt	nt
Cc1ccc(N=C2C(=O)Nc3ccccc32)cc1	40*	-10	11	34	56*	78*
C[n+]1c(-c2ccccc2)sc([S-])c1-c1ccccc1	9	-8	-2	5	8	nt
Cc1ccc(S(=O)(=O)N2CCCC2=O)c(C)c1N(C)S(C)(=O)=O	-1	-3	-12	12	-8	nt
COc1ccc2cc(C(=O)N3CCN(C)CC3)[nH]c2c1	-2	-1	-12	-2	13	nt
O=C(NC1CCCC1)C(=O)N(c1ccccc1F)C(C(=O)NCC1CCCO1)c1cccs1 (stereo unspecified)	-14	-3	8	2	10	nt
CNS(=O)(=O)c1cccc(C(=O)OCC(=O)c2cc3ccccc3o2)c1	81*	-11	13	43*	73*	69*
O=C(COC(=O)/C=C/c1ccccc1)NC(=O)NCc1ccccc1	-2	-1	9	17	20	nt
COc1ccc(CNc2ccccc2)cc1Br	16	-4	-5	2	21	nt
O=C(Cn1nnc2ccccc21)OCC(=O)c1ccccc1	36	-4	-5	-8	-34	nt
COc1cc(/C=N/NS(=O)(=O)c2ccc(C)c([N+](=O)[O-])c2)cc([N+](=O)[O-])c1O	50*	-6	1	27	47	60*
COc1ccc(-c2cc(C(=O)c3c(N)n(C)c(=O)n(C)c3=O)c3ccccc3n2)cc1OC	12	-2	5	-11	3	nt
CC(C)COc1cccc(C(=O)N(C)CC(=O)Nc2cccc3ccccc23)c1	-6	-8	-10	-10	15	nt
Cc1ccc(C(=O)O)cc1NC(=S)NC(=O)c1ccc([N+](=O)[O-])c(C)c1	40*	-5	17	30	41	37
CCc1ccc(NC(=S)Nc2cccc3cnccc23)cc1	-113	15*	50*	-5	15	nt	APJ ag conf=-1;EBI2 antag conf=9;EBI2 ag=0;bGal cs=-3
COc1cccc(/C=C/c2ccc3cccc(O)c3n2)c1	45*	-11	35	35	62*	88*
CCCNC(=S)N1CCN(C(c2ccccc2)c2ccccc2)CC1	4	11	10	15	6	nt
Cn1c(=O)[nH]c(=O)c2c1nc(N1CCNCC1)n2Cc1cccc2ccccc12	41*	-12	13	45*	54*	92*
COc1ccc(/C=N/Nc2ccc([N+](=O)[O-])cc2)cc1O	15	-4	8	7	36	nt
